Compound activity: PubChem, several laboratories
Only some compounds are listed: those with a hit (about 2.6% of all), similar ones and a draw of the others.
ASAP1 inh: inhibitors of human ASAP1 ArfGAP activity; Q9ULH1; ASAP1-stimulated ARF1 GTP hydrolysis, GDP FP detection; inhibition, % at 16.5 µM; 360,000 compounds, 0.19% hits; in the data active means inhibition above about 25%
Target sequence (Q9ULH1 325-724 limits assumed): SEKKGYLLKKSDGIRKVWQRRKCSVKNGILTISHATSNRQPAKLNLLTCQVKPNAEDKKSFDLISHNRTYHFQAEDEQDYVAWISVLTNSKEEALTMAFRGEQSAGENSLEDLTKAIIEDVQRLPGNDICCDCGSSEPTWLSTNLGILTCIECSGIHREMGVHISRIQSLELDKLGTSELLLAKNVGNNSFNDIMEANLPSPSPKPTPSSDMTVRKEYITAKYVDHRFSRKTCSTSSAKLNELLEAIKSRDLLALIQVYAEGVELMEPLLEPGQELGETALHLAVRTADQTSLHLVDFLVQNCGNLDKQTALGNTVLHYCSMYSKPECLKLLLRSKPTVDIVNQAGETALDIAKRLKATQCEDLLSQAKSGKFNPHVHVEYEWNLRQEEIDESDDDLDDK
PHOSPHO1 block: inhibitors of human PHOSPHO1 phosphatase | Q8TCT1 | recombinant PHOSPHO1, absorbance phosphatase assay | inhibition, % at 13.3 µM | 290,000 compounds, 1.1% hits | AID 1565; in the data active means inhibition above about 60%
ARFGAP1 inhibitor: inhibits rat ARF GTPase activating protein 1 | 360,000 compounds, 0.26% hits | AID 651572 | Arfgap1-stimulated ARF1 GTP hydrolysis, GDP FP detection | inhibition, % at 16.5 µM | Q62848;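 active means inhibition above a per-plate limit, mean inhibition of low control wells plus 3 SD, cut at about 25% in these data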
Target sequence (Q62848 1-136 limits assumed): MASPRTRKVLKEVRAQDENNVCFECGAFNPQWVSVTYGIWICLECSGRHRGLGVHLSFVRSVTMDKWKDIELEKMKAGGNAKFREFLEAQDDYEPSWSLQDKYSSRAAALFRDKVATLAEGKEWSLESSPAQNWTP
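Assay system: Rat Arfgap1 GAP domain (His6, aa 1-136), purified enzyme | Buffer or medium: HEPES 25 mM pH 7.5, NaCl 150 mM, MgCl2, DTT | Schedule: GTP hydrolysis reaction 2 h at 25 °C | Signal: FP of antibody-bound GDP Alexa 633 tracer, ex 620/em 688 nm | Measure: Percent inhibition of Arfgap1-stimulated GTP hydrolysis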
IMP-1 inh: inhibitors of Pseudomonas aeruginosa IMP-1 metallo-beta-lactamase; purified IMP-1, nitrocefin hydrolysis, epi-absorbance fluorescence; inhibition, % at 5.6 µM; 290,000 compounds, 0.45% hits; AID 1556;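 active means inhibition above the mean plus 3 SD of all compounds in the same screening run, cut at about 4.5% in these data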
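system = purified recombinant IMP-1 beta-lactamase | amount = 0.2 nM IMP-1, as dispensed | medium = HEPES buffer pH 7.1 with ZnSO4 and Brij 35 | times = 25 °C, 15 min preincubation, 25 min reaction | detection = plate fluorescence quenching by hydrolysis product, ex 480/em 530 nm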
VIM-2 inhibitor: inhibitors of Pseudomonas aeruginosa VIM-2 metallo-beta-lactamase; purified VIM-2, nitrocefin hydrolysis, epi-absorbance fluorescence; 290,000 compounds, 0.89% hits; inhibition, % at 5.6 µM;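 active means inhibition above the mean of all tested compounds plus 3 SD, cutoff set per screening run, cut at about 7.5% in these data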;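 further: red hydrolysis product quenches plate fluorescence so inhibitors raise well fluorescence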
Calb FLC: C. albicans growth modulation with fluconazole | 300,000 compounds, 0.57% hits | growth inhibition, % (no concentration beside the values) | AID 1979 | C. albicans CaCi-2 + fluconazole, Alamar Blue growth, 48 h;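 active means growth inhibition above about 58% in most replicates, limit read from the data, passing the limit was not always enough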;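 further: all wells also contain fluconazole at 8 µg/ml as a sub-toxic cotreatment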
ARFGAP1 inh conf: confirmation of rat ARFGAP1 inhibitors; shares compounds with ARFGAP1 inhibitor; ARFGAP1-stimulated ARF1 GTP hydrolysis, GDP tracer FP; inhibition, % at 16.5 µM; 890 compounds, 30% hits;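 active means average inhibition over triplicates above the hit cutoff set in the earlier primary screen, cut at about 25% in these data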
Numbers stand for hits; n = inactive; x = no result shown.

SMILES	ASAP1 inh	PHOSPHO1 block	ARFGAP1 inhibitor	IMP-1 inh	VIM-2 inhibitor	Calb FLC	ARFGAP1 inh conf
Cc1ccc(C)c(N(C(=O)Cn2nnc(-c3cccs3)n2)C(C(=O)NC2CCCC2)c2ccncc2)c1 (configuration not stated)	n	n	31.3	n	n	n	n
Cn1c(/C(C#N)=C/c2ccncc2)nc2ccccc21	n	n	n	n	n	x	x
COc1cc(CC(=O)C(=O)O)oc(=O)c1	n	x	n	x	x	x	x
COC(=O)c1cc2c(c3c4ccccc4n(S(=O)(=O)c4cccc(C)c4)c13)C(=O)N(Cc1ccc(N(C)C)cc1)C2	n	x	n	x	x	x	x
COC(=O)N1Cc2ccnnc2CC1c1ccccc1-c1ccccc1 (configuration not stated)	n	x	n	x	x	x	x
Cc1cc(NC(=O)Cc2cn(Cc3ccccc3)c3ccccc23)ccc1Oc1cccnc1	n	x	n	x	x	x	x
COc1ccc(/C=N/NC(=O)c2cccc([N+](=O)[O-])c2)cc1OC	n	n	n	n	n	n	x
COc1ccc(-c2[nH]ncc2/C=N/NC(=O)c2cccc([N+](=O)[O-])c2)cc1OC	n	n	25.5	n	n	n	52.1
C#CCN(C[C@H]1[C@H](OC(=O)Nc2cccs2)[C@H](OC(=O)Nc2cccs2)CN(C(=O)OC(C)C)N1C(=O)OC(C)C)S(=O)(=O)c1ccc(C)cc1	n	x	n	x	x	x	x
COc1cccc(/C=N/NC(=O)c2ccc(-c3ccccc3)cc2)c1O	n	n	36.7	n	n	n	30.3
C[C@@H]1COc2cccc(NCCCN3CCOCC3)c2S(=O)(=O)N1	n	x	n	x	x	x	x
O=C(NCc1cccnc1)c1ccc(COc2ccc(Cl)cc2)cc1	n	n	27.6	n	n	n	n
CCNC(=O)N1CCN(c2ccc(N3CCN(Cc4ccccc4)[C@H](C)C3)c(C)c2)[C@@H](C)C1	n	x	n	x	x	x	x
CCOC(=O)c1ccc(NC(=S)N(CCCN2CCCC2)Cc2cccs2)cc1	n	n	25	n	n	n	n
C=C(C)CC1(NC(C)c2ccccc2)CCCCC1 (configuration not stated)	n	n	31	n	n	n	n
Cc1oc2c(C)c3oc(=O)c(CCC(=O)O)c(C)c3cc2c1-c1ccccc1	n	n	n	n	n	n	x
CCCn1c(=O)c(C(=O)NCCc2ccccc2)c(O)c2ccccc21	n	n	n	n	n	n	x
Cc1cc2nc(C3CCCCC3)c(Cc3cccc(Cl)c3)n2c(C)c1Br	n	x	n	x	x	x	x
CCCOc1ccc(CCc2n[nH]c(=S)n2-c2ccccc2)cc1	n	n	n	n	n	n	x
CCCCOCC1CN(CCCC)S(=O)(=O)c2c(cccc2N2CCCC2)O1 (configuration not stated)	n	x	n	x	x	x	x
CC1CCC(CN2C(Nc3ccccc3)=NC[C@@H]2Cc2ccccc2)CC1 (some centres not stated)	n	x	28	x	x	x	n
O=[N+]([O-])c1ccc2[nH]c3nc4ccccc4nc3c2c1	n	n	26.4	n	n	n	37.5
CC1(C)CC(=O)C=C(c2n[nH]nc2-c2ccccc2)C1	n	x	n	x	x	x	x
CCN(C(=O)CSc1nnc(Cc2cccc3ccccc23)n1N)C1CCS(=O)(=O)C1 (configuration not stated)	n	n	n	n	n	n	x
COc1ccc(-n2c(SCC(=O)O)nc3sc4c(c3c2=O)CCCC4)cc1	n	n	35.2	n	n	n	51.6
SMILES	ASAP1 inh	PHOSPHO1 block	ARFGAP1 inhibitor	IMP-1 inh	VIM-2 inhibitor	Calb FLC	ARFGAP1 inh conf
CN1C(=O)[C@@]2(O[C@H]3c4ccccc4C=CN3C3=C2C(=O)CCC3)c2ccccc21	n	x	n	x	x	x	x
O=C(CSc1ncn[nH]1)NCc1ccccc1Cl	n	n	24.9	n	n	n	n
Cc1ccc(S(=O)(=O)N2C[C@H]3C(=O)C[C@@H](c4ccc(Cl)cc4)N(S(=O)(=O)c4ccc(C)cc4)[C@H]3C[C@H]2c2ccc(Cl)cc2)cc1	n	x	n	x	x	x	x
COc1ccc(-n2c(=S)[nH]c3cc(C(=O)Nc4ccc(F)cc4)ccc3c2=O)c(OC)c1	n	n	25.5	n	n	n	n
OC[C@@H]1CN(Cc2ccc(F)cc2)C[C@H](n2cnc3c(Nc4ccccc4)ncnc32)O1	n	x	38.2	x	x	x	n
Cc1ccccc1CN1CCN(C(=O)[C@H]2O[C@@H](n3cnc(C(N)=O)n3)[C@H](O)[C@@H]2O)CC1	n	x	n	x	x	x	x
COc1ccc(S(=O)(=O)Nc2ccc(O)c(Sc3ncn[nH]3)c2)cc1	n	n	n	n	n	n	x
CC(=O)Oc1ccc2c3c(c(=O)oc2c1C)CCCC3	n	n	n	n	n	n	x
COCc1cc(N2CCNC[C@@H]2C)ccc1N1CCS(=O)(=O)CC1	n	x	n	x	x	x	x
COc1ccc(CCNC(=S)N2CCN(S(=O)(=O)c3ccc(C)cc3)CC2)cc1	n	x	27	x	x	n	n
[O-][n+]1ccccc1C(O)CSc1ccccc1 (configuration not stated)	n	x	n	x	x	x	x
O=C(CN(CCc1ccccc1)C(=O)c1csnn1)NCc1ccc(F)cc1	n	n	26.8	n	n	n	n
NC1=NC(=O)/C(=C/c2cccc(-c3ccc(S(N)(=O)=O)cc3)c2)S1	n	n	27.7	n	n	n	n
CCCCS(=O)(=O)N1C2=NC(C(=O)OCC)=C(C(=O)OCC)C3N(Cc4ccc(Br)cc4)c4ccccc4[C@]23C[C@H]1C(=O)OC (some centres not stated)	n	x	n	x	x	x	x
Cc1ccc(/C=N/NC(=O)c2cc3c(ccc4ccccc43)o2)o1	n	x	n	n	n	n	x
O=C(N[C@@H](Cc1ccccc1)c1nc2ccccc2[nH]1)c1ccc([N+](=O)[O-])cc1	n	x	n	x	x	x	x
CCN1C(=O)/C(=C2\C=Cc3ccccc3N2CC)SC1=S	n	n	n	n	n	n	x
Cc1nn(-c2ccccc2)c(N)c1N=Nc1cccc(S(=O)(=O)N2CCOCC2)c1	n	n	28.9	n	n	n	n
Cc1cc2c(cc1C)-n1nnnc1C(N1CCN(c3ncccc3C#N)CC1)C(=O)N2 (configuration not stated)	n	x	n	x	x	x	x
C/C(=N\N1C(=O)c2ccccc2NC1c1ccccc1)c1ccccc1O (configuration not stated)	n	n	27.0	n	n	n	n
CN1CCN(c2ccc(Cl)cc2NC(=O)/C=C/c2cccc(F)c2)CC1	n	n	30.5	n	n	n	n
O=c1c2[nH]cnc2n(-c2cccc(F)c2)c(=O)n1Cc1ccccc1	n	n	24.6	n	n	n	n
COc1cccc(N(C(=O)Cn2nnc(-c3cccs3)n2)C(C(=O)NC2CCCCC2)c2ccncc2)c1 (configuration not stated)	n	n	n	n	n	n	x
Fc1ccc(Nc2ccnc(Nc3ccc(F)cc3)n2)cc1	n	n	25	n	n	n	n
COc1ccc(NC(=O)c2cc(-c3ccccc3O)n[nH]2)cc1Cl	n	n	27.0	n	n	n	n
COCCC1CCCCN1C(=O)c1cc(COc2cccc(C(C)=O)c2)on1 (configuration not stated)	n	n	25.4	n	n	n	n
COc1ccc(NC(=O)NNC(=O)COc2ccc3cc(Br)ccc3c2)cc1OC	n	n	51	n	n	n	85
